Reference: ChEMBL document CHEMBL1124479, “N-[(arylmethoxy)phenyl] and N-[(arylmethoxy)naphthyl] sulfonamides: potent orally active leukotriene D4 antagonists of novel structure” (J Med Chem, 1989)
The source made the active and inactive calls. The rule behind the calls is not given here.

Experiments:
Cavia porcellus [1] = assay: Inhibition of Leukotriene D4 induced bronchoconstriction when compound was administered intraduodenally at a dose of 25 mg/kg in guinea pig
Cavia porcellus [2] = assay: Inhibition of Leukotriene D4 induced bronchoconstriction in guinea pig by 50 mg/kg i.d.; settings: at 50 mg/kg
Cavia porcellus [3] = assay: Inhibition of ovalbumin-induced bronchoconstriction when compound was administered intraduodenally at a dose of 50 mg/kg in guinea pig; type: functional; settings: route intraduodenal
Procedure, shortened: (§1)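 Single-dose screen in guinea pigs, with n animals per group. Significance versus control used a two-tailed Student's t test (p < 0.05), or one-way ANOVA with contrasts based on each treatment's difference from its own control mean.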

Cavia porcellus [4] = assay: Inhibition of Leukotriene D4 induced bronchoconstriction when compound was administered perorally at a dose of 50 mg/kg in guinea pig; type: functional; settings: route oral
Procedure, shortened: as §1

Cavia porcellus [5] = assay: Inhibition of ovalbumin-induced bronchoconstriction when compound was administered perorally at a dose of 50 mg/kg in guinea pig; type: functional; settings: route oral
Procedure, shortened: as §1

Cavia porcellus [6] = assay: Inhibitory dose of the intraduodenally administered compound (10 min before giving agonist) that produced a 50% inhibition of leukotriene D4 induced bronchoconstriction in guinea pigs; type: functional; settings: intraduodenal, read-out: ID50 (the source's name)
Procedure, shortened: (§2)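 Guinea pigs, intraduodenal dosing, with LTD4 or ovalbumin challenge. ID50 is the dose of antagonist giving 50% inhibition of the induced bronchoconstriction.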

Cavia porcellus [7] = assay: Inhibition of Leukotriene D4 induced bronchoconstriction when compound was administered perorally at a dose of 25 mg/kg in guinea pig; type: functional; settings: route oral
Procedure, shortened: as §1

[8] = target: T1, Polyunsaturated fatty acid 5-lipoxygenase (Rattus norvegicus, UniProt P12527); assay: Inhibitory concentration to inhibit 5-lipoxygenase in the rat
T1 sequence (P12527 whole entry): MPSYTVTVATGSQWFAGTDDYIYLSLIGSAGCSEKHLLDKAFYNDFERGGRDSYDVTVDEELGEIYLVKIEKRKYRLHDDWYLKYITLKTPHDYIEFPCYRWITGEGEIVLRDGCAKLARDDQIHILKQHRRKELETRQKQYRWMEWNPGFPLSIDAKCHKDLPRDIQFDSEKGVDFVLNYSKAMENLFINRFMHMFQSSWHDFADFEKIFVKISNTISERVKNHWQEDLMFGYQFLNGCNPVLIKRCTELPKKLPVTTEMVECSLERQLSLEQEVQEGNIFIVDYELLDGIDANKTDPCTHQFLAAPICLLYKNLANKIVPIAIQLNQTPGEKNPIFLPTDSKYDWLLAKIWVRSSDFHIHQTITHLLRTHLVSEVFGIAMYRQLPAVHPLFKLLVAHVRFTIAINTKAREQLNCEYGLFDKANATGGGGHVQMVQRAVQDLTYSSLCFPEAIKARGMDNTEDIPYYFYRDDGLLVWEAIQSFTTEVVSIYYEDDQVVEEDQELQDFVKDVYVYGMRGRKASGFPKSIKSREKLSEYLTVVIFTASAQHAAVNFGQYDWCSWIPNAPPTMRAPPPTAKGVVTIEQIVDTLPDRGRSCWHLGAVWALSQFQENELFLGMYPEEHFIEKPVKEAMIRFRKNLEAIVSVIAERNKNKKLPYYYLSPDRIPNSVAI
Procedure, shortened: (§3)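 Rat PMN assay, measuring 5-lipoxygenase and cyclooxygenase activity. IC50 values are in μM.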

Cavia porcellus [9] = assay: Inhibition of ovalbumin-induced bronchoconstriction when compound was administered intraduodenally at a dose of 10 mg/kg in guinea pig; type: functional; settings: route intraduodenal
Procedure, shortened: as §1

[10] = Binding studies using tritium-labelled leukotriene D4; parameters: species or system Cavia porcellus
Cavia porcellus [11] = assay: Inhibition of ovalbumin-induced bronchoconstriction when compound was administered perorally at a dose of 25 mg/kg in guinea pig; type: functional; settings: route oral
Procedure, shortened: as §1

Cavia porcellus [12] = assay: Inhibitory dose of the intragastrically administered compound (120 min before giving agonist) that produced a 50% inhibition of leukotriene D4 induced bronchoconstriction in guinea pigs; type: functional; settings: po, read-out: ID50 (the source's name)
Procedure, shortened: (§4)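 Guinea pigs, awake, dosed intragastrically 120 min before agonist challenge (95 min before anesthetic). The LTD4 challenge was given intravenously; ovalbumin served as antigen. ID50 is the dose giving 50% inhibition of LTD4- or ovalbumin-induced bronchoconstriction.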

Mus musculus = assay: Compound was administered intragastrically and tested in a mouse ear edema assay; Inactive; type: functional, organism-based
Cavia porcellus [13] = species on record: Cavia porcellus; assay: Activity against leukotriene C4-induced contraction of guinea pig trachea, in the presence of glutathione
Cavia porcellus [14] = assay: Inhibitory dose of the intragastrically administered compound (120 min before giving agonist) that produced a 50% inhibition of ovalbumin induced bronchoconstriction in guinea pigs; type: functional; settings: po, read-out: ID50 (the source's name)
Procedure, shortened: as §4

Cyclooxygenase = target: T2, Cyclooxygenase (Rattus norvegicus, UniProt P35355+Q63921); assay: Inhibitory concentration to inhibit Prostaglandin G/H synthase in the rat; type: protein assay
T2 sequence (P35355 whole entry): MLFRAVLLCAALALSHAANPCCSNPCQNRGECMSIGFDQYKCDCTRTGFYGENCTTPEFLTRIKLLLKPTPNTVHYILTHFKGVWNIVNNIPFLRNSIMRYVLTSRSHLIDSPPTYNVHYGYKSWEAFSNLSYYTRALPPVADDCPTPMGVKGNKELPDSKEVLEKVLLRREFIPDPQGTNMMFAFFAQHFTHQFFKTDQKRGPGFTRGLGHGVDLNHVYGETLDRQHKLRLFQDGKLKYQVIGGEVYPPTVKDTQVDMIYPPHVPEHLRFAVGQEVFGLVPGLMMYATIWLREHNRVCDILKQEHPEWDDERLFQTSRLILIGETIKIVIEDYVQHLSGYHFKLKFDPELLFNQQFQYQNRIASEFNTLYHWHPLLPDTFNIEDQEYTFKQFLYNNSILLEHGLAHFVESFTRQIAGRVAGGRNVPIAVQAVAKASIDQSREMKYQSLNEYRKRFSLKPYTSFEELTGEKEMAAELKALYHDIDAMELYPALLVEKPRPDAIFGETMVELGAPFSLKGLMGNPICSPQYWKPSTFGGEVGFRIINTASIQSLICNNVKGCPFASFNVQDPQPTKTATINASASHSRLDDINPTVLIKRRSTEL
T2 sequence (Q63921 whole entry): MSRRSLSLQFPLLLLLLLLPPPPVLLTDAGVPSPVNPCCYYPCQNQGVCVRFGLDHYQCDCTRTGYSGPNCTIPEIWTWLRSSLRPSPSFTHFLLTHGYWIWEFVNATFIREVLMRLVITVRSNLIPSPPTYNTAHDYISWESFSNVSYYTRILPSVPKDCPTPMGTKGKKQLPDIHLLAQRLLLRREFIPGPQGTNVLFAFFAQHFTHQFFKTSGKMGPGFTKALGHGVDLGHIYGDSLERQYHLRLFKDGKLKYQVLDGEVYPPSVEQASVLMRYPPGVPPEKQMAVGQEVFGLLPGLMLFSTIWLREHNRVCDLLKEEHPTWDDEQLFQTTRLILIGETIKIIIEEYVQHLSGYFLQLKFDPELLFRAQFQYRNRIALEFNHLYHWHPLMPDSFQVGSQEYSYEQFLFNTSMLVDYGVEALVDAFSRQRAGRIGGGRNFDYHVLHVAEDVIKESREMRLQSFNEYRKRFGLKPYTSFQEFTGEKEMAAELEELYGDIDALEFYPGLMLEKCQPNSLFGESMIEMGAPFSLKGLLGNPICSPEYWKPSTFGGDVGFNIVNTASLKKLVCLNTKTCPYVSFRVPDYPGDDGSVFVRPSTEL
Procedure, shortened: as §3

[15] = Dissociation constant was determined; type: physicochemical
Procedure, shortened: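 Isolated guinea pig trachea pretreated with indomethacin and L-cysteine, then contracted with LTD4. Antagonism of the LTD4-induced contraction was expressed as a pKB value.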

Cavia porcellus [16] = assay: Inhibitory dose of the intraduodenally administered compound (10 min before giving agonist) that produced a 50% inhibition of ovalbumin induced bronchoconstriction in guinea pigs; type: functional; settings: intraduodenal, read-out: ID50 (the source's name)
Procedure, shortened: as §2

Rattus norvegicus = assay: Compound at 100 mg/kg was administered intragastrically and tested in a rat carrageenan paw edema assay; type: functional; settings: po, route intragastric
Cavia porcellus [17] = assay: Percentage inhibition of Leukotriene D4 when Compound was administered perorally at a dose of 50 mg/kg in guinea pig,; type: functional; settings: route oral
Procedure, shortened: as §1

| inhibition (Cavia porcellus [1]) [%] | inhibition (Cavia porcellus [2]) [%] | Compound | further results |
| --- | --- | --- | --- |
| 0 |  | O=C(O)c1ccc(S(=O)(=O)Nc2cccc(OCc3ccc4ccccc4n3)c2)cc1 |  |
|  | 48 | CCCS(=O)(=O)Nc1cccc(OCc2nc3ccccc3s2)c1 | inhibition in vivo at 50 mg/kg (Cavia porcellus [3]): 18% |
| 24 |  | O=S(=O)(Nc1ccccc1OCc1ccc2ccccc2n1)C(F)(F)F |  |
| 28 |  | CS(=O)(=O)Nc1ccc([N+](=O)[O-])cc1OCc1ccc2ccccc2n1 |  |
|  | 51 | CCCCS(=O)(=O)Nc1ccc2ccc(OCc3ccc4ccccc4n3)cc2c1 |  |
| 46 |  | O=S(=O)(Nc1cccc(OCc2ccc3ccccc3n2)c1)c1ccc(C(F)(F)F)cc1 |  |
|  | 91 | CCS(=O)(=O)Nc1ccc2ccc(OCc3ccc4ccccc4n3)cc2c1 | inhibition in vivo at 50 mg/kg (Cavia porcellus [3]): 20%; inhibition in vivo at 50 mg/kg (Cavia porcellus [4]): 34%; inhibition in vivo at 50 mg/kg (Cavia porcellus [5]): 24% |
| 11 |  | O=S(=O)(Nc1cccc(Oc2ccccn2)c1)C(F)(F)F |  |
|  |  | O=S(=O)(Nc1cccc(OCc2ccc3ccccc3n2)c1)C(F)(F)F [RITOLUKAST] | ED50 (Cavia porcellus [6]): 0.3 mg/kg; inhibition in vivo at 25 mg/kg (Cavia porcellus [7]): 100%; IC50 [8]: 4.6 µM; inhibition in vivo at 10 mg/kg (Cavia porcellus [9]): 73%; Kd [10]: 0.035 µM; inhibition in vivo at 25 mg/kg (Cavia porcellus [11]): 69%; ED50 (Cavia porcellus [12]): 0.1 mg/kg; inhibition (Mus musculus): inactive; Dose (Cavia porcellus [13]): 30 µM; ED50 (Cavia porcellus [14]): 0.6 mg/kg; IC50 (Cyclooxygenase): 3.3 µM; pKB [15]: 7.7; ED50 (Cavia porcellus [16]): 3 mg/kg; inhibition in vivo at 100 mg/kg (Rattus norvegicus): 20% |
|  | 27 | CCS(=O)(=O)Nc1ccc2ccc(OCc3nc4ccccc4s3)cc2c1 |  |
|  | 37 | CCS(=O)(=O)N(C)c1ccc2ccc(OCc3ccc4ccccc4n3)cc2c1 |  |
| 50 |  | O=S(=O)(Nc1cccc(Oc2cccc3cccnc23)c1)C(F)(F)F |  |
| 94 |  | O=S(=O)(Nc1cccc(OCc2nc3ccccc3s2)c1)C(F)(F)F |  |
|  | 60 | CS(=O)(=O)Nc1cccc(OCc2nc3ccccc3s2)c1 | inhibition in vivo at 50 mg/kg (Cavia porcellus [3]): 44% |
|  | 75 | CCS(=O)(=O)Nc1cccc(OCc2nc3ccccc3n2C)c1 | inhibition in vivo at 50 mg/kg (Cavia porcellus [3]): 16% |
|  | 83 | CCS(=O)(=O)Nc1cccc(OCc2ccc3ccccc3n2)c1 | inhibition in vivo at 50 mg/kg (Cavia porcellus [3]): 0% |
|  | 4 | CCCS(=O)(=O)N(c1cccc(OCc2ccc3ccccc3n2)c1)S(=O)(=O)CCC |  |
| 13 |  | O=S(=O)(Nc1cccc(OCc2csc3ccccc23)c1)C(F)(F)F |  |
|  | 68 | CS(=O)(=O)Nc1ccc2ccc(OCc3ccc4ccccc4n3)cc2c1 |  |
|  | 30 | CCCCS(=O)(=O)Nc1cccc(OCc2ccc3ccccc3n2)c1 |  |

| inhibition (Cavia porcellus [1]) [%] | inhibition (Cavia porcellus [2]) [%] | Compound | further results |
| --- | --- | --- | --- |
|  | 56 | CCCCS(=O)(=O)Nc1cccc(OCc2nc3ccccc3s2)c1 | inhibition in vivo at 50 mg/kg (Cavia porcellus [3]): 16% |
| 11 |  | CN(C)S(=O)(=O)Nc1cccc(OCc2ccc3ccccc3n2)c1 |  |
| 13 |  | CCS(=O)(=O)Nc1cccc(OCc2cc3ccccc3s2)c1 | inhibition in vivo at 50 mg/kg (Cavia porcellus [3]): 4% |
|  | 2 | CCCCS(=O)(=O)Nc1cccc(OCc2nc3ccccc3n2C)c1 | inhibition in vivo at 50 mg/kg (Cavia porcellus [3]): 8% |
| 58 |  | O=C(O)CS(=O)(=O)Nc1cccc(OCc2ccc3ccccc3n2)c1 |  |
| 14 |  | O=S(=O)(NCCc1cccc(OCc2ccc3ccccc3n2)c1)C(F)(F)F |  |
| 78 |  | O=C1CS(=O)(=O)Nc2cc(OCc3ccc4ccccc4n3)ccc21 | inhibition in vivo at 50 mg/kg (Cavia porcellus [4]): 3% |
| 28 |  | O=S(=O)(Nc1ccc(OCc2ccc3ccccc3n2)cc1)C(F)(F)F |  |
|  | 42 | CCS(=O)(=O)Nc1cccc(OCc2ccc3ccccc3c2)c1 |  |
|  | 37 | CCCS(=O)(=O)Nc1cccc(OCc2nc3ccccc3n2C)c1 | inhibition in vivo at 50 mg/kg (Cavia porcellus [3]): 31%; inhibition in vivo at 50 mg/kg (Cavia porcellus [4]): 36%; inhibition in vivo at 50 mg/kg (Cavia porcellus [5]): 17% |
| 10 |  | Cc1ccc(S(=O)(=O)Nc2cccc(SCc3ccc4ccccc4n3)c2)cc1 |  |
| 85 |  | O=S(=O)(Nc1cccc(SCc2ccc3ccccc3n2)c1)C(F)(F)F | inhibition in vivo at 25 mg/kg (Cavia porcellus [7]): 97%; inhibition in vivo at 25 mg/kg (Cavia porcellus [11]): 59% |
|  | 38 | CCCS(=O)(=O)N(c1cccc(OCc2nc3ccccc3s2)c1)S(=O)(=O)CCC |  |
| 100 |  | O=S(=O)(CC(F)(F)F)Nc1cccc(OCc2ccc3ccccc3n2)c1 |  |
|  | -6 | CCS(=O)(=O)Nc1cccc2ccc(OCc3ccc4ccccc4n3)cc12 |  |
|  | 28 | CCS(=O)(=O)Nc1ccc2ccc(OCc3ccc4ccccc4c3)cc2c1 |  |
| -5 |  | O=S(=O)(Nc1ccccc1SCc1ccc2ccccc2n1)C(F)(F)F |  |
| 69 |  | COC(=O)CS(=O)(=O)Nc1cccc(OCc2ccc3ccccc3n2)c1 |  |
|  | 41 | CCS(=O)(=O)Nc1cccc(OCc2nc3ccccc3s2)c1 | inhibition in vivo at 50 mg/kg (Cavia porcellus [17]): 13%; inhibition in vivo at 50 mg/kg (Cavia porcellus [3]): 35%; inhibition in vivo at 50 mg/kg (Cavia porcellus [5]): 32% |
